This note sets out measurements from ChEMBL document CHEMBL3616378 (J Med Chem, 2015).

In one data set the target is CYP2D6 (Homo sapiens, UniProt P10635). Put plainly: Inhibition of human CYP2D6 at 10 uM. It is filed as ADME. An outline of the steps: (§1)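 Inhibition of human CYP isoforms was measured with the compound tested at 10 µM.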
Data set [1] has as its target T1, Metabotropic glutamate receptor 3 (Homo sapiens, UniProt Q14832). Put plainly: Agonist activity at human recombinant mGlu3 receptor expressed in AV12 cells assessed as inhibition of forskolin-stimulated cAMP production after 1 hr by fluorescence assay. It is filed as functional, cell-based.
A short description of data set [2]: Cmax in Sprague-Dawley rat at 10 mg/kg, ip. It is filed as ADME, organism-based. Set-up: dose 10 mg/kg, route intraperitoneal. The note with it: in vivo. An outline of the steps:
(§2)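 Fasted male Sprague–Dawley rats (~250 g) received a single dose of compound dissolved in water and adjusted to pH 7–7.5 with NaOH, given iv, by oral gavage or ip. Serial blood samples (11–12 per rat) were drawn from a jugular vein catheter into EDTA and kept frozen. Plasma was mixed with methanol:water (1:1) containing an analogue internal standard for analysis. Mean plasma parameters are reported.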

Data set [3] can be described thus: Aqueous solubility of the compound at pH 7.4. It counts as physicochemical.
In a further data set the target is CYP3A4 (Homo sapiens, UniProt P08684). Put plainly: Inhibition of human CYP3A4 at 10 uM. It is filed as ADME. In outline:
as §1

Data set [4] concerns the target T1, Metabotropic glutamate receptor 3. Put plainly: Antagonist activity at human recombinant mGlu3 receptor expressed in AV12 cells assessed as reversal of DCG-4-inhibited, forskolin-stimulated cAMP production after 1 hr by fluorescence assay. It counts as functional, cell-based.
The species named for data set [5] is Rattus norvegicus. Put plainly: Toxicity in Sprague-Dawley rat assessed as impairment of neuromuscular coordination at 300 nM of cerebrospinal fluid concentration by rotarod test. It counts as organism-based. The note with it: in vivo, 0.3 µM.
For data set [6], the system named is Rattus norvegicus. Put plainly: Antipsychosis activity in ip dosed Sprague-Dawley rat assessed as reduction of […] in horizontal ambulations administered 30 mins before PCP challenge measured after 60 mins. It counts as functional.
A short description of data set [7]: Bioavailability in Sprague-Dawley rat at 3 mg/kg, ip. It counts as ADME, organism-based. The note with it: in vivo. An outline of the steps:
as §2

Data set [8] can be described thus: Plasma concentration in Sprague-Dawley rat at 10 mg/kg, ip after 1 hr. It is filed as ADME, organism-based. In outline: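 Separate experiment: single ip doses of 1, 3 and 10 mg/kg to rats, compound in water adjusted to pH 7–7.5 with NaOH; plasma (with csf) sampled at 0.5, 1 and 4 h; mean plasma concentrations ± SEM reported.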
Data set [9] in a line: Bioavailability in Sprague-Dawley rat at 1 mg/kg, ip. As to conditions: in vivo. It is filed as ADME, organism-based. An outline of the steps:
as §2

T1 sequence (Q14832 whole entry): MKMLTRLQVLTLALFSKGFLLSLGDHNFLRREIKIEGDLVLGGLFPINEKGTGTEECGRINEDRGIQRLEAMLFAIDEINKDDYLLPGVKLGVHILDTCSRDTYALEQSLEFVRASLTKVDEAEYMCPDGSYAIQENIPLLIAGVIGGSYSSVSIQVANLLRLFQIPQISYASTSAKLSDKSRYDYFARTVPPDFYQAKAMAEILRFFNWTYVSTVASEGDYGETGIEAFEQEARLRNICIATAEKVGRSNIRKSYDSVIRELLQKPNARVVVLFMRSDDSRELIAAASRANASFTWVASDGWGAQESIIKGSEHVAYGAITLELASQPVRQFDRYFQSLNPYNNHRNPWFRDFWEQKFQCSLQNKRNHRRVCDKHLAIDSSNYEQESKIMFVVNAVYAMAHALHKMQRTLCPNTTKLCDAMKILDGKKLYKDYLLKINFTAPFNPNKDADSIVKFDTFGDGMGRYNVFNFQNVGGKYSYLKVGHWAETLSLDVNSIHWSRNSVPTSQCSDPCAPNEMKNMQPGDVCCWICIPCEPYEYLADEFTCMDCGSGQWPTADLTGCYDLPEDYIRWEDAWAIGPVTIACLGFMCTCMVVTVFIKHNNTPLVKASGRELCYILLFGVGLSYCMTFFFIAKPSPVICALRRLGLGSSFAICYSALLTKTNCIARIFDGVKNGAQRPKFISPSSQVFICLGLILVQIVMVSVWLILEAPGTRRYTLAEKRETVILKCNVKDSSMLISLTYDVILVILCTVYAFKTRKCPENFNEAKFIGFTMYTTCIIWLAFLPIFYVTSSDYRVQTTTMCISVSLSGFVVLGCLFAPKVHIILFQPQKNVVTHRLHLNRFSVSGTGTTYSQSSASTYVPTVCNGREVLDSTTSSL
Chain of CYP3A4 (P08684 whole entry): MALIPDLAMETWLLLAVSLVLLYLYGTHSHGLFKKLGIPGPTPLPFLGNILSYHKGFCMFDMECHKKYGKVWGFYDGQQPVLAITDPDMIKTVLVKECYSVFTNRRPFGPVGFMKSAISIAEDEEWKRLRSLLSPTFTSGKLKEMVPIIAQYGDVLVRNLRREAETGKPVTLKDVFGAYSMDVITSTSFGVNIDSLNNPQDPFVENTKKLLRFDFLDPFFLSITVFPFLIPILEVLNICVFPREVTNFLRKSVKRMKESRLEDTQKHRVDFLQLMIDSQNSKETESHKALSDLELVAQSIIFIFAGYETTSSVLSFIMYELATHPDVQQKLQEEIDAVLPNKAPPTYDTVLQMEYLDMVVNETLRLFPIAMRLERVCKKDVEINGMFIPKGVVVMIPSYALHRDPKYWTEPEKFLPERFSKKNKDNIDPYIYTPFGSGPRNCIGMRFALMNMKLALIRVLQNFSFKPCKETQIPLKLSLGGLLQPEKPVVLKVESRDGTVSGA
Chain of CYP2D6 (P10635 whole entry, canonical isoform): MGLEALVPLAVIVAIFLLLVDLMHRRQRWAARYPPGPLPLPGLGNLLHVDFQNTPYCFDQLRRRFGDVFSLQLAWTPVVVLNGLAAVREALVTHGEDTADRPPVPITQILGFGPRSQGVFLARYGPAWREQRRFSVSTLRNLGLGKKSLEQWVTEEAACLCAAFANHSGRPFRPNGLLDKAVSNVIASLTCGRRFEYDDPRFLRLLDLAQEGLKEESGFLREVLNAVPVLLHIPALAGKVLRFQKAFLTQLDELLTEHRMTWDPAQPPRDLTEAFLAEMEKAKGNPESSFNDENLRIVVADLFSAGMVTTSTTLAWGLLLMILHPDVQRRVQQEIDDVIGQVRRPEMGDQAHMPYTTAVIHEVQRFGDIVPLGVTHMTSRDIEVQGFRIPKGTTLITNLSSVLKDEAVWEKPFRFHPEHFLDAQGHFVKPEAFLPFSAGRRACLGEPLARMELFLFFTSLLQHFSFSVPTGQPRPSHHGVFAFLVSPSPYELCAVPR

With `N[C@@]1(C(=O)O)C[C@@H](Sc2nc[nH]n2)[C@H]2[C@H](C(=O)O)[C@H]21`, the inhibition at 10 µM against CYP2D6 and on CYP3A4 was < 10% each time. The EC50 in [1] was found to be 129 nM. This compound also displayed a Cmax in [2] of 31.1 µM. Moreover, in data set [3], the solubility is > 100 µM. The IC50 in [4] was 2730 nM. For the same compound, in the data set listed under Rattus norvegicus [5], the Activity result is “Toxic”. Moreover, the ED50 in the data set with Rattus norvegicus [6] amounted to 1.2 mg/kg. For the same compound, the bioavailability in data set [7] came to 73%; in data set [9] it was 122%. For the same compound, the concentration at 1 h in data set [8] is 23.6 µM.
